EBI2 antag: EBI2 receptor antagonists, beta-arrestin recruitment, primary screen, cell-based, luminescence, 7a,25-OHC stimulation, uHTS | G-protein coupled receptor 183 (Homo sapiens), P32249 | 7a,25-OHC stimulated | inhibition, % at 5 µM | 0.81% of 360,000 active; in the data active means inhibition above about 38%;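 further: enzyme fragment complementation signal reports receptor beta-arrestin coupling in cells; 0% = agonist plus DMSO wells and 100% = wells without agonist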
CXCR6 inh: CXCR6 receptor inhibitors, primary screen, cell-based, beta-arrestin, luminescence, CHO-K1 PathHunter, 1536-well; inhibition, % at 20 µM; C-X-C chemokine receptor type 6 (Homo sapiens), O00574; 0.36% of 360,000 active; AID 602244, 2012; in the data active means inhibition above about 34%, passing the limit was not always enough;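 further: antagonist mode with CXCL16 agonist at 10 nM final; 0% = 10 nM CXCL16 with DMSO and 100% = unstimulated wells without agonist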
APJ antagonist: antagonists of human apelin receptor APJ, primary screen, CHO-K1 cells, beta-arrestin complementation, luminescence | inhibition, % at 20 µM | AID 2521, 2010 | 0.32% of 330,000 active;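 active means inhibition above about 40% at 20 µM, limit read from the data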;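 further: cells challenged with 10 nM apelin-13 agonist together with compound; plate controls were apelin-13 plus DMSO wells for no effect and DMSO wells lacking apelin-13 for full effect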
APJ agonist: agonists of human apelin receptor APJ, primary screen, CHO-K1 cells, PathHunter beta-arrestin, luminescence; P35414; 0% DMSO wells, 100% apelin; activation, % at 20 µM; 0.11% of 330,000 active; AID 2520, 2010;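 active means activation more than six SD over the plate average, tested at 20 µM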;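 further: 0% = DMSO alone and 100% = apelin-13 at 10 nM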
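Assay system: CHO-K1 APJ beta-arrestin complementation cell line / Compound: single test compound dose, 20 µM final, 1% DMSO / Times: overnight seeding, 90 min compound at 25 °C, 1 h detection / Technique: beta-gal luminescence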
CCR6 antagonist: CCR6 receptor antagonists, primary screen, cell-based, CHO-K1, luminescence, beta-arrestin, uHTS | CHO-K1 CCR6 PathHunter beta-arrestin, CCL20-stimulated | AID 493098, 2011 | inhibition, % at 20 µM | 0.49% of 340,000 active;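 active means compounds whose inhibition of the agonist-driven luminescence signal at 20 µM reaches about 50%, limit read from the data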;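 further: cells stimulated with CCL20 at 14 nM final; plate controls were DMSO with CCL20 for no effect and DMSO without agonist for full effect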
Target sequence (P51684 whole entry, looked up): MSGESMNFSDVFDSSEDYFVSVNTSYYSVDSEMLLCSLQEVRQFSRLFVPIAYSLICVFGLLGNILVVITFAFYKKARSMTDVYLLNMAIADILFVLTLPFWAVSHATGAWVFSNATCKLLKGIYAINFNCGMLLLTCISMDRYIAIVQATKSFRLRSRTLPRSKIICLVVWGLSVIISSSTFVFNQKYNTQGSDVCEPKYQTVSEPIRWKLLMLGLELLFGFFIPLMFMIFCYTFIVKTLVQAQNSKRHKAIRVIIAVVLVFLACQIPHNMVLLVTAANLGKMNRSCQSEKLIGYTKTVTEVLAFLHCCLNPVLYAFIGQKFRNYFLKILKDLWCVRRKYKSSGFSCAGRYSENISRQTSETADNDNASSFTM
EBI2 antag conf: EBI2 antagonist hit retest, beta-arrestin, confirmation, cell-based, single concentration, luminescence, 7a,25-OHC stimulation. shares compounds with EBI2 antag. 7a,25-OHC antagonism. inhibition, % at 5 µM. 29% of 2,400 active. AID 651997, 2013;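 active means inhibition of at least 50%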
EBI2 agonist: EBI2 agonist activity of antagonist hits, confirmation, counter-screen for EBI2 antagonist project, cell-based, single concentration, agonist mode, luminescence; shares compounds with EBI2 antag; EBI2-expressing cells, 60 min; 0% vehicle, 100% 7α,25-dihydroxycholesterol control; activation, % at 5 µM; 2,400 tested, under 10 active;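 active means activation of at least 50%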
bGal counter: E. coli beta-galactosidase enzyme inhibition, confirmation, counter-screen for EBI2 antagonist project, biochemical, luminescence, single concentration; shares compounds with EBI2 antag; purified beta-galactosidase, luminescent Galacton Star, 15 min; inhibition, % at 5 µM; 1% of 2,400 active; AID 652176, 2013;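 active means replicate-average signal at least 3 plate SD below neutral wells, shown as high inhibition, flagging enzyme-inhibiting false positives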;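 further: 0% = DMSO wells with enzyme and 100% = wells lacking enzyme; higher means stronger loss of beta-gal luminescence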
* marks the source's active call; other numbers are inactive results; . = no result shown. The list is not random: actives were taken first. Their share in the collection is about 1.5%.

SMILES	EBI2 antag	CXCR6 inh	APJ antagonist	APJ agonist	CCR6 antagonist	EBI2 antag conf	EBI2 agonist	bGal counter
O=c1c(/C=N/OCc2ccc(Cl)cc2Cl)c[nH]n1-c1cccc(Cl)n1	-8	2	0	-5	35	.	.	.
Cc1ccc(OCC(=O)NNC(=O)CSc2ncnc3sc(C)c(C)c23)cc1	66*	0	-18	-3	6	29	0	9
Cc1ccc2cccc(OCC(=O)NCCC3=CCCCC3)c2n1	48*	-8	9	0	19	24	1	2
CCCCn1c2ccccc2c2nnc(SCCN3CCCCC3)nc21	49*	13	-21	0	15	13	-2	-11
COc1cccc(C(=O)N2CCN(C(=O)c3ccc(-c4ccccc4)cc3)CC2)c1OC	78*	3	13	-1	4	48	1	10
CCC(C)CN1C(=O)CSCC1(C)C(=O)NC(C)C (stereo not drawn)	-8	.	.	.	.	.	.	.
COc1ccc([C@H]2CC(=O)C=C(c3cccc(Br)c3)C2)cc1OC	36	-4	12	-5	13	.	.	.
CCc1ccc(OCC(=O)Nc2ccc(S(=O)(=O)Nc3ccccn3)cc2)cc1	61*	-7	10	-2	10	29	-1	11
Cc1cccc(C)c1NC(=O)C(c1ccccc1)N1CCC(c2ccccc2)CC1 (stereo not drawn)	16	.	.	.	.	.	.	.
CCCOc1ccc(/C=C/C(=O)N2CCOCC2)cc1	-12	4	-16	3	4	.	.	.
COc1ccc(C(=O)O)cc1S(=O)(=O)Nc1ccccc1-c1ccccc1	1	-5	6	-2	13	.	.	.
CC(C)CN1CCC(C(=O)NC(c2ccc(F)cc2)c2ccc3ccccc3n2)CC1 (stereo not drawn)	0	12	.	.	.	.	.	.
O=C(O)C1CCC(NSc2ccccc2[N+](=O)[O-])CC1 (stereo not drawn)	-1	-11	16	-3	-10	.	.	.
C/C(=N\NC(=O)c1nnn(-c2nonc2N)c1CSc1ccc(C)cc1)c1cccnc1	-5	-2	.	.	.	.	.	.
COc1ccc(OCCN2CCC(C(=O)NC(c3ccc(F)cc3)c3ncccc3C)CC2)cc1 (stereo not drawn)	46*	-3	.	.	.	12	-1	-4
Cc1ccc(C(=O)CCS(=O)(=O)c2ccc(Br)cc2)cc1	-8	7	9	-5	1	.	.	.
COc1ccccc1N1CCN(CC(=O)c2c(C)[nH]c3cc(C)ccc23)CC1	40*	9	6	-3	-13	14	0	-10
O=C(NC1CCCC1)C(C1CC1)n1c(-c2ccccn2)nc2ccccc21 (stereo not drawn)	0	.	.	.	.	.	.	.
OC(COc1ccc(Br)cc1)CN1CCC(Cc2ccccc2)CC1 (stereo not drawn)	61*	-5	4	-1	3	46	2	-1
CCc1ccc(C2CC(c3ccc(Cl)cc3)=NNC2=O)cc1 (stereo not drawn)	61*	-26	15	-1	-7	48	1	0
Cc1ccc(C)c(S(=O)(=O)N2CCN(CC(=O)Nc3ccc4c(c3)CCC4)CC2)c1	47*	-1	-9	-4	13	29	1	5
COc1ccc(OCC(=O)N2CCN(S(=O)(=O)c3ccccc3[N+](=O)[O-])CC2)cc1	83*	-6	-1	-1	11	61*	0	-17
COc1ccc2cc(C(=O)N3CCN(C)CC3)[nH]c2c1	-12	-2	-2	-1	13	.	.	.
CCOc1cc(/C=N/Nc2nc(C)cc(=O)[nH]2)ccc1O	0	-8	-13	-4	2	.	.	.
OC1c2cc(Br)ccc2N=C2CCCN21 (stereo not drawn)	-5	7	0	-2	-3	.	.	.
SMILES	EBI2 antag	CXCR6 inh	APJ antagonist	APJ agonist	CCR6 antagonist	EBI2 antag conf	EBI2 agonist	bGal counter
Cc1ccc2cc3cc(C(=O)N4CCN(Cc5ccccc5)CC4)sc3nc2c1	80*	5	-4	-3	0	53*	0	-17
O=C1NN=C(c2ccc(Br)cc2)CC1c1ccc(Cl)cc1 (stereo not drawn)	74*	10	-4	-3	10	52*	-2	-2
CCOC(=O)NC(=O)/C(C#N)=N/Nc1ccc(F)cc1	78*	-1	18	-6	6	11	1	-14
CN(C)c1ncnc2c1ncn2[C@H]1CN(Cc2ccc(F)cc2)C[C@@H](CO)O1	3	-10	.	.	.	.	.	.
COc1ccc([C@H]2CC(=O)C=C(c3ccc(Cl)c(F)c3)C2)cc1	51*	-4	15	-2	15	52*	-1	-6
CCCCNC(=S)N/N=C1\C(=O)c2cccc3cccc1c23	5	12	15	-6	12	.	.	.
N#C/C(=C\c1ccc(Cl)c([N+](=O)[O-])c1)c1ccccn1	53*	-13	-7	5	-5	58*	3	0
O=C(Cn1nnc(-c2ccccc2)n1)N/N=C/c1cc([N+](=O)[O-])ccc1O	55*	10	24	-6	27	41	1	6
Cc1ccc(NC(=S)Nc2ccc(C(C)C)cc2)cc1S(=O)(=O)N1CCCCCC1	50*	1	-1	3	27	51*	1	5
CC(=O)Nc1cc(-c2ccccc2Cl)cn2c(-c3ccc(S(C)(=O)=O)cc3)cnc12	55*	12	.	.	.	25	2	3
CC(=O)NC(=S)Nc1sc2c(c1C(N)=O)CCC(C)C2 (stereo not drawn)	37*	39*	28	-7	39	21	0	9
CCN1C=CC2=C(C#N)C(N)C(C#N)(C#N)C(c3ccccc3C(F)(F)F)C2C1 (stereo not drawn)	29	8	12	-3	2	.	.	.
O=C(/C=C/c1ccc(OCCCF)cc1)NCc1ccc(Cl)cc1	50*	0	0	-3	-8	36	0	3
Cc1cc(C(=O)CN2C(=O)C(=O)N(CCC3=CCCCC3)C2=O)c(C)n1C	4	3	3	-4	-1	.	.	.
COc1ccc([C@H]2CC(=O)C=C(c3ccc(Cl)c(Cl)c3)C2)cc1	80*	2	5	0	17	57*	0	8

Screening data (PubChem BioAssay)
